Reference: ChEMBL document CHEMBL1131482 (J Med Chem, 1998)
Activity calls are given as the source filed them.

What was measured:
IMR-32 [1] = assay: Cholinergic interactions was measured with FLIPR device on cells of IMR-32 human neuroblastoma clonal line and given as Intrinsic activity; assay type: functional
In short: (§1)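 Cells were plated on poly(ethylenimine)-coated plates and used about 72 h later. Loading was Fluo-3 AM for 1 h at 37 °C, followed by washes in Hepes-salts buffer, pH 7.4. FLIPR recorded Ca2+ fluorescence over 5 min after agonist addition. Responses were normalized to 100 µM nicotine (100%) and unloaded cells (0%), and EC50 and intrinsic activity were derived from concentration-response curves.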

IMR-32 [2] = assay: Cholinergic interactions was measured with FLIPR device on IMR-32 cells of human neuroblastoma clonal line, given as effective dose; assay type: functional, cell-based; in short: as §1
K177 cell line [3] = assay: Cholinergic interactions was measured with FLIPR device on […] cells and given as EC50.; assay type: functional, cell-based; conditions: Homo sapiens; in short: as §1
K177 cell line [4] = assay: Cholinergic interactions was measured with FLIPR device on […] cells and given as Intrinsic activity; assay type: functional, Homo sapiens; in short: as §1
Mus musculus [5] = assay: Maximal nontoxic dose of the compound, done on mouse; sc; assay type: functional
In short: (§2)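 Male Swiss-Webster mice dosed sc. The value is the highest dose causing no visible behavioural change (tremors, convulsions, hypomotility etc.), so that treated mice could not be told apart from untreated ones. Behaviour was scored by the Irwin method in groups of at least 10 animals.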

Mus musculus [6] = assay: Minimal dose able to induce a statistically significant increase of the pain threshold, done on mouse; sc; assay type: functional
In short: (§3)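 Mouse hot plate test (52.5 ± 0.1 °C, 45 s cutoff) after sc dosing, in male Swiss-Webster mice. The value is the lowest dose giving a statistically significant rise in pain threshold. Dunnett's two-tailed test compared treated mice at maximum reaction time with pretest time, P < 0.05.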

Mus musculus [7] = species: Mus musculus; assay: Analgesic efficacy is expressed as percentage of that epibatidine, done on mouse.; assay type: functional
Mus musculus [8] = species: Mus musculus; assay: Analgesic efficacy is expressed as percentage of that morphine, done on mouse.; assay type: functional
TE-671 [9] = assay: Cholinergic interactions was measured with FLIPR device on TE671 cells and given as Intrinsic activity; assay type: functional, Homo sapiens; in short: as §1
TE-671 [10] = assay: Cholinergic interactions was measured with FLIPR device on TE671 cells and given as Effective dose; assay type: functional, cell-based; conditions: Homo sapiens; in short: as §1
Mus musculus [11] = assay: MNTD:Maximal nontoxic dose of the compound, done on mouse; sc; assay type: functional; in short: as §2
Mus musculus [12] = assay: MAD: minimal dose able to induce a statistically significant increase of the pain threshold, done on mouse; sc; assay type: functional; in short: as §3
Mus musculus [13] = assay: Licking latency was measured after 15 min treatment (at dose=3 mg/kg) by using mouse hot plate test; assay type: functional
In short: (§4)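 Male Swiss-Webster mice (22-28 g), 23 ± 1 °C, 12-h light/dark cycle, food and water ad libitum. Hot plate at 52.5 ± 0.1 °C with licking latency as read-out and 45 s cutoff. Mice with pre-drug latency below 12 or over 18 s were rejected. Compounds given sc, 5-12 mice per test. Significance was assessed by Dunnett's two-tailed test, P < 0.05.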

Mus musculus [14] = assay: Licking latency was measured after 15 min treatment (at dose=10 mg/kg) by using mouse hot plate test; assay type: functional; in short: as §4
Mus musculus [15] = assay: Licking latency was measured after 45 min treatment (at dose=10 mg/kg) by using mouse hot plate test; assay type: functional; in short: as §4
Mus musculus [16] = assay: Licking latency was measured after 45 min treatment (at dose=3 mg/kg) by using mouse hot plate test; assay type: functional; in short: as §4
Mus musculus [17] = assay: Licking latency was measured before treatment (at dose=10 mg/kg) by using mouse hot plate test; assay type: functional; in short: as §4
Mus musculus [18] = assay: Licking latency was measured before treatment (at dose=3 mg/kg) by using mouse hot plate test; assay type: functional
In short: (§5)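 Male Swiss-Webster mice (22-28 g), 23 ± 1 °C, 12-h light/dark cycle. Hot plate at 52.5 ± 0.1 °C. Mice with pre-drug licking latency below 12 s or over 18 s were rejected. Cutoff 45 s. Compound given sc; latency read before dosing and at 15, 30 and 45 min. 5-12 mice per test.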

Mus musculus [19] = assay: Licking latency was measured after 30 min treatment (at dose=10 mg/kg) by using mouse hot plate test; assay type: functional; in short: as §4
Mus musculus [20] = assay: Licking latency was measured after 30 min treatment (at dose=3 mg/kg) by using mouse hot plate test; assay type: functional; in short: as §4
Mus musculus [21] = assay: MAD: minimal dose able to induce a statistically significant increase of the pain threshold, done on mouse; sc; IA = inactive; assay type: functional, organism-based; in short: as §3
Mus musculus [22] = assay: Licking latency was measured after 45 min treatment (at dose=50 mg/kg) by using mouse hot plate test; assay type: functional; in short: as §4
Mus musculus [23] = assay: Licking latency was measured before treatment (at dose=50 mg/kg) by using mouse hot plate test; assay type: functional; in short: as §5
Mus musculus [24] = assay: Licking latency was measured after 15 min treatment (at dose=50 mg/kg) by using mouse hot plate test; assay type: functional; in short: as §4
Mus musculus [25] = assay: Licking latency was measured after 30 min treatment (at dose=50 mg/kg) by using mouse hot plate test; assay type: functional; in short: as §4
Mus musculus [26] = assay: Licking latency was measured after 15 min treatment (at dose=25 mg/kg) by using mouse hot plate test (*P<0.01); assay type: functional; in short: as §4
Mus musculus [27] = assay: Licking latency was measured after 45 min treatment (at dose=25 mg/kg) by using mouse hot plate test (*P<0.05); assay type: functional; in short: as §4
Mus musculus [28] = assay: Licking latency was measured before treatment (at dose=25 mg/kg) by using mouse hot plate test; assay type: functional; in short: as §4
Mus musculus [29] = assay: Licking latency was measured after 30 min treatment (at dose=25 mg/kg) by using mouse hot plate test(*P<0.05); assay type: functional; in short: as §4
Mus musculus [30] = assay: Licking latency was measured after 30 min treatment (at dose=5 mg/kg) by using mouse hot plate test; assay type: functional; in short: as §4
Mus musculus [31] = assay: Licking latency was measured before treatment (at dose=5 mg/kg) by using mouse hot plate test; assay type: functional; in short: as §5
Mus musculus [32] = assay: Licking latency was measured after 15 min treatment (at dose=5 mg/kg) by using mouse hot plate test; assay type: functional; in short: as §4
Mus musculus [33] = assay: Licking latency was measured after 45 min treatment (at dose=5 mg/kg) by using mouse hot plate test; assay type: functional; in short: as §4

Clc1ccc(C2CC3CC[C@H]2N3)cn1 (some centres not stated) [EPIBATIDINE]
Intrinsic activity (IMR-32 [1]): 145.6%
EC50 (IMR-32 [2]): 34 nM
EC50 (K177 cell line [3]): 350 nM
Intrinsic activity (K177 cell line [4]): 148.1%
MNTD (Mus musculus [5]): 7 µg/kg
MAD (Mus musculus [6]): 1 µg/kg
Efficacy (Mus musculus [7]): 100%
Efficacy (Mus musculus [8]): 82%
Intrinsic activity (TE-671 [9]): 79.5%
EC50 (TE-671 [10]): 1260 nM

Clc1nccc(N2CC3CCC(C2)N3)n1
MNTD (Mus musculus [11]): 15 mg/kg
MAD (Mus musculus [12]): 3 mg/kg
Licking latency (Mus musculus [13]): 21.3 s
Licking latency (Mus musculus [14]): 31.1 s
Licking latency (Mus musculus [15]): 24.3 s
Licking latency (Mus musculus [16]): 16.2 s
Licking latency (Mus musculus [17]): 15.3 s
Licking latency (Mus musculus [18]): 14.5 s
Licking latency (Mus musculus [19]): 26 s
Licking latency (Mus musculus [20]): 17.4 s
Analgesic efficacy compared to epibatidine (Mus musculus [7]): 99%
Analgesic efficacy compared to morphine (Mus musculus [8]): 82%

CCC(=O)N1CC2CCC(C1)N2c1ccc(Cl)nn1
MNTD (Mus musculus [11]): >50 mg/kg
MAD (Mus musculus [21]): inactive
Licking latency (Mus musculus [14]): 16 s
Licking latency (Mus musculus [15]): 16.1 s
Licking latency (Mus musculus [22]): 14 s
Licking latency (Mus musculus [17]): 15.8 s
Licking latency (Mus musculus [23]): 14.6 s
Licking latency (Mus musculus [24]): 17 s
Licking latency (Mus musculus [19]): 16.7 s
Licking latency (Mus musculus [25]): 13 s

Clc1ccc(N2C3CCC2CN(Cc2ccccc2)C3)nn1
MNTD (Mus musculus [11]): >50 mg/kg
MAD (Mus musculus [21]): inactive
Licking latency (Mus musculus [22]): 17.6 s
Licking latency (Mus musculus [23]): 14.8 s
Licking latency (Mus musculus [24]): 17.2 s
Licking latency (Mus musculus [25]): 15.3 s

CCN1C2CCC1CN(c1ccc(Cl)nn1)C2
MNTD (Mus musculus [11]): 20 mg/kg
MAD (Mus musculus [12]): 10 mg/kg
Licking latency (Mus musculus [26]): 26 s
Licking latency (Mus musculus [14]): 19.3 s
Licking latency (Mus musculus [15]): 16.4 s
Licking latency (Mus musculus [27]): 20.8 s
Licking latency (Mus musculus [17]): 13.2 s
Licking latency (Mus musculus [28]): 14.3 s
Licking latency (Mus musculus [19]): 18.4 s
Licking latency (Mus musculus [29]): 20.5 s
Analgesic efficacy compared to epibatidine (Mus musculus [7]): 74%
Analgesic efficacy compared to morphine (Mus musculus [8]): 61%

Clc1ccnc(N2CC3CCC(C2)N3)n1
MNTD (Mus musculus [11]): 15 mg/kg
MAD (Mus musculus [12]): 5 mg/kg
Licking latency (Mus musculus [14]): 26.3 s
Licking latency (Mus musculus [30]): 17.8 s
Licking latency (Mus musculus [15]): 22.1 s
Licking latency (Mus musculus [17]): 14.6 s
Licking latency (Mus musculus [31]): 15 s
Licking latency (Mus musculus [32]): 20.5 s
Licking latency (Mus musculus [19]): 21.2 s
Analgesic efficacy compared to epibatidine (Mus musculus [7]): 75%
Analgesic efficacy compared to morphine (Mus musculus [8]): 60%
Licking latency (Mus musculus [33]): 15.6 s
